From ChEMBL document CHEMBL1126930, “New analogues of N-(2-aminoethyl)-4-chlorobenzamide (Ro 16-6491). Some of the most potent monoamine oxidase-B inactivators” (J Med Chem, 1993)

Test: Inhibition of mitochondrial Monoamine oxidase-B purified from bovine liver
Outline: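 MAO-B purified from bovine liver mitochondria. Enzyme preincubated 20 min with various inactivator concentrations. 10 μL aliquots then assayed for remaining activity in 490 μL of 1 mM benzylamine hydrochloride in 50 mM Tris-HCl, pH 9.0. IC50 extrapolated from plots of percent activity remaining versus inhibitor concentration. Duplicate runs varied by 0–5%.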

Question: Which IC50 does the source give for NCCNC(=O)c1ccccc1Br here?
Answer: The IC50 was 1200 nM.

Question: With NCCNC(=O)c1cccc(F)c1 as the compound, how does the IC50 read?
Answer: Its IC50 is 200 nM.

Question: Which IC50 does the source give for NCCNC(=O)c1ccc(F)cc1 here?
Answer: The IC50 was 56 nM.

Question: For NCCNC(=O)c1ccc(Cl)cc1, which IC50 is on record?
Answer: Its IC50 is 45 nM.

Question: Which IC50 does the source give for NCCNC(=O)c1ccccc1 here?
Answer: Its IC50 is 250 nM.

Question: With NCCNC(=O)c1ccc(Br)cc1 as the compound, how does the IC50 read?
Answer: The IC50 was 42 nM.

Question: With NCCNC(=O)c1ccccc1[N+](=O)[O-] as the compound, how does the IC50 read?
Answer: Its IC50 is 2170 nM.

Question: With NCCNC(=O)c1ccc([N+](=O)[O-])cc1 as the compound, how does the IC50 read?
Answer: Its IC50 is 48200 nM.

Question: With NCCNC(=O)c1cccc(Br)c1 as the compound, how does the IC50 read?
Answer: Its IC50 is 52 nM.

Question: For NCCNC(=O)c1ccc(I)cc1, which IC50 is on record?
Answer: The IC50 was 170 nM.

Question: With NCCNC(=O)c1ccccc1F as the compound, how does the IC50 read?
Answer: The IC50 was 160 nM.

Question: With NCCNC(=O)c1cccc(I)c1 as the compound, how does the IC50 read?
Answer: The IC50 was 37 nM.

Question: For NCCNC(=O)c1cccc([N+](=O)[O-])c1, which IC50 is on record?
Answer: Its IC50 is 60 nM.

Question: For NCCNC(=O)c1cccc(Cl)c1, which IC50 is on record?
Answer: Its IC50 is 120 nM.

Question: Which IC50 does the source give for NCCNC(=O)c1ccc(Cl)cn1 [LAZABEMIDE] here?
Answer: Its IC50 is 30 nM.

Question: Which IC50 does the source give for NCCNC(=O)c1ccccc1Cl here?
Answer: The IC50 was 490 nM.

Question: Which IC50 does the source give for NCCNC(=O)c1ccccc1I here?
Answer: Its IC50 is 61500 nM.
